Laboratory results published in ChEMBL document CHEMBL5370586 (J Nat Prod, 2023).
Calls of active or inactive are those of the source. The rule behind the calls is not given here.

What was measured:
PC-3 [1] = assay: Induction of apoptosis in human PC-3 cells at IC50 concentration incubated for 48 hrs by YO-PRO and PI staining based flow cytometry analysis; assay type: functional, cell-based
How it was run: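 After 48 h CBD, DU145 (4 × 10^4 per well) or PC-3 (3 × 10^4 per well) supernatant and trypsinised cells pooled. Stained in ice-cold PBS with YO-PRO (1:1000) and propidium iodide (1:1000). Flow cytometry gated live, early apoptotic and late apoptotic cells and DNA fragmentation.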

PC-3 [2] = assay: Induction of apoptosis in human PC-3 cells assessed as early apoptotic cells at 1 to 10 uM incubated for 72 hrs by YO-PRO and propidium iodide staining based high content imaging fluorescence microscopic analysis; assay type: functional, cell-based; conditions: dose 1-10 µM
How it was run: (§1)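 DU145 or PC-3 cells seeded at 2 × 10^3 per well and given CBD at 1, 5 or 10 μM with serum for 72 h; staurosporine as positive control. Stained 30 min with Hoechst 33342 (1:5000), YO-PRO-1 (1:1000) and PI (1:1000). High-content imaging with a 63× water objective. Hoechst gave confluency, nucleus area and circularity; YO-PRO/PI gave healthy, early and late apoptotic fractions.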

DU-145 [3] = assay: Antiproliferative activity against human DU-145 cells assessed as reduction in cell viability incubated for 72 hrs in presence of capsazepine by MTT assay; assay type: functional, cell-based
How it was run: (§2)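 DU145 or PC-3 cells pretreated 1 h with SR141716 (CB1 antagonist), SR144528 (CB2 antagonist), capsazepine (TRPV1 antagonist) or LPI (GPR55 agonist), then given CBD for 72 h. MTT read-out as % of vehicle. Compared with CBD alone by t-test; at least three independent experiments.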

DU-145 [4] = assay: Induction of cell cycle arrest in human DU-145 cells assessed as arrest in G2/M phase by measuring reduction in CDK7 protein expression at IC50 concentration incubated for 48 hrs by Western blotting analysis; assay type: functional, cell-based
How it was run: (§3)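 DU145 or PC-3 cells seeded at 5 × 10^4 per well and given CBD for 48 h. Lysed in ice-cold RIPA with protease/phosphatase inhibitor; 40 μg protein per lane, SDS-PAGE, PVDF transfer, milk block. Primary antibodies overnight at 4 °C, then HRP secondary 1 h at room temperature, chemiluminescence. Densitometry normalised to loading control, then to vehicle; at least three experiments.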

PC-3 [5] = assay: Anti-invasive activity against human PC-3 cells assessed as increase in E-cadherin protein expression incubated for 48 hrs by Western blotting analysis; assay type: functional
PWR-1E [6] = assay: Induction of apoptosis in human PWR-1E cells assessed as late apoptotic cells at 1 to 10 uM incubated for 72 hrs by YO-PRO and propidium iodide staining based high content imaging fluorescence microscopic analysis; assay type: toxicity, cell-based; conditions: dose 1-10 µM
How it was run: (§4)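 PWR-1E cells seeded at 2 × 10^3 per well and given CBD at 1, 2 or 10 μM without serum for 72 h. Stained with Hoechst 33342, YO-PRO-1 and PI, then imaged by high-content microscopy. Scored for confluency and for healthy, early and late apoptotic fractions; at least three independent experiments.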

PC-3 [7] = assay: Antiproliferative activity against human PC-3 cells assessed as reduction in cell viability incubated for 72 hrs in presence of capsazepine by MTT assay; assay type: functional, cell-based; how it was run: as §2
PC-3 [8] = assay: Induction of cell cycle arrest in human PC-3 cells assessed as arrest in G1/S phase by measuring reduction in cyclin D3 protein expression at IC50 concentration incubated for 48 hrs by Western blotting analysis relative to control; assay type: functional, cell-based; how it was run: as §3
PC-3 [9] = assay: Antiproliferative activity against human PC-3 cells assessed as reduction in cell viability incubated for 72 hrs in presence of SR141716 by MTT assay; assay type: functional, cell-based; how it was run: as §2
DU-145 [10] = assay: Antiproliferative activity against human DU-145 cells assessed as reduction in cell confluency at 5 to 10 uM measured after 72 hrs by Hoechst 33342 staining based high content imaging fluorescence microscopic analysis; assay type: functional; conditions: dose 5-10 µM; how it was run: as §1
DU-145 [11] = assay: Inhibition of cell invasion in human DU-145 cells incubated for 48 hrs by crystal violet staining based microscopic analysis; assay type: functional
PWR-1E [12] = assay: Induction of apoptosis in human PWR-1E cells assessed as early apoptotic cells at 1 to 10 uM incubated for 72 hrs […] and propidium iodide staining based high content imaging fluorescence microscopic analysis; assay type: toxicity, cell-based; conditions: dose 1-10 µM; how it was run: as §4
PC-3 [13] = assay: Anti-invasive activity against human PC-3 cells assessed as reduction in MMP-1 protein secretion incubated for 48 hrs by ELISA analysis; assay type: functional, cell-based
[14] = Cytotoxicity against human PWR-1E cells assessed as cell viability incubated for 72 hrs in serum deprivation condition by MTT assay; assay type: toxicity, cell-based
How it was run: (§5)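 Cells seeded at 1 × 10^3 (DU145, PC-3), 6 × 10^3 (LNCaP), 2 × 10^3 (PWR-1E) or 4.5 × 10^3 (RWPE-1) per well and left to adhere 24 h. CBD (0–100 μM) then given for 72 h in serum-free medium. MTT added for 3 h at 37 °C, formazan dissolved in DMSO, absorbance read at 570 nm. Viability is % of vehicle; IC50 by nonlinear regression; at least three independent experiments.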

PC-3 [15] = assay: Induction of apoptosis in human PC-3 cells assessed as reduction in fraction of healthy cells at 1 to 10 uM incubated for 72 hrs by YO-PRO and propidium iodide staining based high content imaging fluorescence microscopic analysis; assay type: functional, cell-based; conditions: dose 1-10 µM; how it was run: as §1
DU-145 [16] = assay: Induction of cell death in human DU-145 cells assessed as reduction in cell nucleus area at 1 to 10 uM measured after 72 hrs by Hoechst 33342 staining based high content imaging fluorescence microscopic analysis; assay type: functional; conditions: dose 1-10 µM; how it was run: as §1
PC-3 [17] = assay: Inhibition of cell invasion in human PC-3 cells incubated for 48 hrs by crystal violet staining based microscopic analysis relative to control; assay type: functional
DU-145 [18] = assay: Induction of cell cycle arrest in human DU-145 cells assessed as arrest in G2/M phase by measuring reduction in CDK1 protein expression at IC50 concentration incubated for 48 hrs by Western blotting analysis; assay type: functional, cell-based; how it was run: as §3
PC-3 [19] = assay: Antiproliferative activity against human PC-3 cells assessed as reduction in cell confluency at 10 uM measured after 72 hrs by Hoechst 33342 staining based high content imaging fluorescence microscopic analysis; assay type: functional; how it was run: as §1
PC-3 [20] = assay: Anti-invasive activity against human PC-3 cells assessed as reduction in MMP-3 protein secretion incubated for 48 hrs by ELISA analysis; assay type: functional, cell-based
LNCaP = assay: Antiproliferative activity against human LNCaP cells assessed as reduction in cell viability incubated for 72 hrs in serum deprivation condition by MTT assay; assay type: functional, cell-based; how it was run: as §5
PC-3 [21] = assay: Induction of apoptosis in human PC-3 cells assessed as late apoptotic cells at 1 to 10 uM incubated for 72 hrs by YO-PRO and propidium iodide staining based high content imaging fluorescence microscopic analysis; assay type: functional, cell-based; conditions: dose 1-10 µM; how it was run: as §1
DU-145 [22] = assay: Antiproliferative activity against human DU-145 cells assessed as reduction in cell viability incubated for 72 hrs in presence of SR144528 by MTT assay; assay type: functional, cell-based; how it was run: as §2
DU-145 [23] = assay: Antiproliferative activity against human DU-145 cells assessed as reduction in cell viability incubated for 72 hrs in presence of SR141716 by MTT assay; assay type: functional, cell-based; how it was run: as §2
DU-145 [24] = assay: Induction of cell cycle arrest in human DU-145 cells assessed as arrest in G1/S phase by measuring reduction in cyclin D3 protein expression at IC50 concentration incubated for 48 hrs by Western blotting analysis relative to control; assay type: functional; design: scale not given: the % may be the effect or the level left; how it was run: as §3
PWR-1E [25] = assay: Induction of cell death in human PWR-1E cells assessed as reduction in nucleus area at 1 to 10 uM incubated for 72 hrs by Hoechst 33342 staining based high-content fluorescence microscopy; assay type: toxicity; conditions: dose 1-10 µM
DU-145 [26] = assay: Induction of apoptosis in human DU-145 cells assessed as reduction in fraction of healthy cells at 1 to 10 uM incubated for 72 hrs by YO-PRO and propidium iodide staining based high content imaging fluorescence microscopic analysis; assay type: functional, cell-based; conditions: dose 1-10 µM; how it was run: as §1

Structure (SMILES): C=C(C)[C@@H]1CCC(C)=C[C@H]1c1c(O)cc(CCCCC)cc1O [CANNABIDIOL]
- Activity (PC-3 [1]): inactive
- Activity (PC-3 [2]): inactive
- Activity (DU-145 [3]): Active
- Activity (DU-145 [4]): inactive
- Activity (PC-3 [5]): >2
- Activity (PWR-1E [6]): Toxic
- Activity (PC-3 [7]): Active
- Activity (PC-3 [8]): Active
- Activity (PC-3 [9]): Active
- Activity (DU-145 [10]): Active
- inhibition (DU-145 [11]): Active
- Activity (PWR-1E [12]): Toxic
- Activity (PC-3 [13]): inactive
- IC50 at 72 h [14]: 0.9 µM
- Activity (PC-3 [15]): inactive
- Activity (DU-145 [16]): inactive
- inhibition (INH) (PC-3 [17]): ~30%
- Activity (DU-145 [18]): Active
- Activity (PC-3 [19]): Active
- Activity (PC-3 [20]): inactive
- IC50 (LNCaP): 2.6 µM
- Activity (PC-3 [21]): inactive
- Activity (DU-145 [22]): Active
- Activity (DU-145 [23]): Active
- Activity (DU-145 [24]): ~20%
- Activity (PWR-1E [25]): Toxic
- Activity (DU-145 [26]): inactive
